The results in this text go back to ChEMBL document CHEMBL3272219, “Chemistry and antibacterial activity of nitrobenzofurans” (J Med Chem, 1976).

The structures appear in SMILES notation. Converted amounts (≈) assume the structure as drawn. The source made the active and inactive calls. Bounds are passed on as bounds.

A short description of data set [1]: Ratio of antibacterial activity against Escherichia coli B cultured in Jensen's minimal media to antibacterial activity against Escherichia coli Br cultured in Penassay broth. Type of data set: functional.
Data set [2] in a line: Half life of the compound in 5% Me2SO-Jensen's minimal media at 0.7 to 2 X 10^-4 M at pH 7 by spectrophotometric analysis. Type of data set: physicochemical. Put shortly:
(§1)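 Solvolysis was run at 37 ± 0.5° in Jensen's minimal medium at pH 7.0 with 5% Me2SO final, starting from 0.7–2.0 × 10^-4 M compound. Absorbance was followed at a preselected wavelength. Benzofuran concentration was calculated every half hour from substrate and product extinction coefficients. Data were fitted to a first-order rate law, with a 95% confidence range on the rate constant.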

The nature of data set [3]: Stability of the compound in aqueous solution. Type of data set: physicochemical. To be noted: buffer. A digest of the protocol:
as §1

In data set [4] the test system is Escherichia coli. The data set can be described thus: Antibacterial activity against Escherichia coli B cultured in Jensen's minimal media assessed as growth inhibition by turbidimetric analysis. Type of data set: functional, organism-based. A digest of the protocol: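 E. coli B, grown overnight in Jensen's minimal medium, was subcultured at 37° with shaking to 70% T. 1 ml of culture was added to 8 ml Jensen's broth (pH 7) plus 1 ml compound in 10% Me2SO. Five concentrations (dilution series 1–0.1) and a 1% Me2SO control were run. Turbidity was monitored with agitation. Log A vs time gave % inhibition, and IC50 came from log concentration–probability plots.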

In data set [5] the test system is Escherichia coli. Nature of the data set: Antibacterial activity against Escherichia coli Br assessed as decrease in viability at 7.7 X 10^-5 M after 2 hrs. Type of data set: functional, organism-based.
The test system of data set [6] is Staphylococcus aureus. Nature of the data set: Antibacterial activity against Staphylococcus aureus cultured in Penassay broth assessed as effect on lag time after 9 hrs by turbidimetric analysis. Type of data set: functional, organism-based. A digest of the protocol: (§2)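 Cultures in Penassay broth at 37° with compound added from 10% Me2SO and monitored at 660 nm every 20 min for 9 hr after inoculation. For each concentration, the log A660 vs time plot was extrapolated to A = 0.05. Time from inoculation to that point was taken as the lag time, which was then plotted against concentration.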

The test system of a further data set is Proteus mirabilis. The data set can be described thus: Antibacterial activity against Proteus mirabilis after 6 hrs by turbidimetric analysis. Type of data set: functional. Put shortly:
(§3)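 Overnight Penassay broth culture adjusted to 60% transmittance, diluted 10 ml into 900 ml broth; 4.5 ml inoculum added to 0.5 ml compound in 10% Me2SO. Nine-step dilution series (1 to 0.031), four replicates each, with positive and negative controls. Incubation at 37°, stationary except P. aeruginosa. Turbidity read at 660 nm after 6 hr. MIC taken as the lowest concentration giving >90% T.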

A short description of data set [7]: Half life of the compound in 10% Me2SO-Jensen's minimal media at 0.7 to 2 X 10^-4 M at pH 6 by spectrophotometric analysis. Type of data set: physicochemical.
Another data set deals with Providencia rettgeri. The data set can be described thus: Antibacterial activity against Proteus rettgeri after 6 hrs by turbidimetric analysis. Type of data set: functional. A digest of the protocol: as §3
The test system of data set [8] is Escherichia coli. Nature of the data set: Antibacterial activity against nitrofuran reductase-deficient Escherichia coli Br 207 after 6 hrs by turbidimetric analysis. Type of data set: functional. To be noted: Br 207, 6 h. A digest of the protocol:
as §3

In the next data set the test system is Enterococcus faecalis. Nature of the data set: Antibacterial activity against Streptococcus faecalis after 6 hrs by turbidimetric analysis. Type of data set: functional. Put shortly:
as §3

Data set [9] deals with Escherichia coli. The data set can be described thus: Antibacterial activity against Escherichia coli Br cultured in Penassay broth assessed as time required for growth suppression at 4.4 X 10^-5 M compound added in early log phase of growth by turbidimetric analysis. Type of data set: functional.
In data set [10] the test system is Klebsiella pneumoniae. The data set can be described thus: Antibacterial activity against Klebsiella pneumoniae cultured in Penassay broth assessed as effect on lag time after 9 hrs by turbidimetric analysis. Type of data set: functional, organism-based. Put shortly: as §2
The test system of data set [11] is Klebsiella pneumoniae. Nature of the data set: Antibacterial activity against Klebsiella pneumoniae after 6 hrs by turbidimetric analysis. Type of data set: functional. A digest of the protocol: as §3
The test system of data set [12] is Staphylococcus aureus. The data set can be described thus: Antibacterial activity against Staphylococcus aureus after 6 hrs by turbidimetric analysis. Type of data set: functional. A digest of the protocol:
as §3

The test system of data set [13] is Escherichia coli. The data set can be described thus: Antibacterial activity against Escherichia coli Br cultured in Penassay broth assessed as time required for growth suppression at 4.4 X 10^-5 M compound added in late log phase of growth by turbidimetric analysis. Type of data set: functional.
Data set [14] in a line: Half life of the compound in 20% Me2SO-Jensen's minimal media at 0.7 to 2 X 10^-4 M at pH 6 by spectrophotometric analysis. Type of data set: physicochemical.
For data set [15], the system named is Escherichia coli. The data set can be described thus: Antibacterial activity against Escherichia coli B after 6 hrs by turbidimetric analysis. Type of data set: functional. A digest of the protocol:
as §3

Another data set has as its system Pseudomonas aeruginosa. The data set can be described thus: Antibacterial activity against Pseudomonas aeruginosa after 6 hrs by turbidimetric analysis. Type of data set: functional. A digest of the protocol: as §3
Data set [16] deals with Escherichia coli. Nature of the data set: Antibacterial activity against Escherichia coli Br after 6 hrs by turbidimetric analysis. Type of data set: functional. A digest of the protocol:
as §3

Data set [17] can be described thus: Half life of the compound in 5% Me2SO-Jensen's minimal media at 0.7 to 2 X 10^-4 M at pH 6 by spectrophotometric analysis. Type of data set: physicochemical.
Data set [18] can be described thus: Half life of the compound in 40% Me2SO-Jensen's minimal media at 0.7 to 2 X 10^-4 M at pH 6 by spectrophotometric analysis. Type of data set: physicochemical.
Data set [19] has as its system Escherichia coli. Nature of the data set: Antibacterial activity against Escherichia coli Br cultured in Penassay broth assessed as effect on lag time after 9 hrs by turbidimetric analysis. Type of data set: functional, organism-based. Put shortly: as §2
Data set [20] relates to Escherichia coli. Nature of the data set: Antibacterial activity against Escherichia coli B cultured in Jensen's minimal media assessed as growth inhibition by turbidimetric analysis in presence of vitamin-free casamino acids and tryptophan. Type of data set: functional, organism-based. A digest of the protocol:
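Same minimal-medium turbidity assay with E. coli B: a 70% T culture was mixed with compound in Me2SO in Jensen's broth (pH 7) and read with agitation. Vitamin-free casamino acids (1.2 g/l) and tryptophan (200 mg/l) were added to the minimal broth.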

The subject of data set [21] is Escherichia coli. The data set can be described thus: Antibacterial activity against Escherichia coli B cultured in Jensen's minimal media assessed as growth inhibition at < 2 X 10^-5 M by turbidimetric analysis. Type of data set: functional, organism-based.

The term half-life denotes the time needed for the level to fall by half in the phase considered. A higher half-life goes with slow decline. On to `Cc1oc2ccccc2c1[N+](=O)[O-]`, for which the Ratio in data set [1] is above 10. The half-life in data set [2] was 3.34 h. In addition, the Stability entry in data set [3] was “Unstable”.

As for `Cc1oc2c(C(F)(F)F)cccc2c1[N+](=O)[O-]`, in [1], the Ratio is above 10. Besides, the half-life in data set [2] was 1.48 h. In addition, in data set [3], the Stability entry is “Unstable”.

Regarding `Cc1oc2c(C(N)=O)cccc2c1[N+](=O)[O-]`, in [1], the Ratio was above 10. The compound also gave a half-life in data set [2] of 1.91 h. Also, the Stability result in [3] is given as “Unstable”.

As for `Cc1oc2c([N+](=O)[O-])cccc2c1C#N`, the “growth inhibition (GI)” value in the data set with Escherichia coli [4] was “inactive”.

The MIC is the least concentration at which growth counts as inhibited. For `Cc1oc2c([N+](=O)[O-])cccc2c1[N+](=O)[O-]`, the result in the data set on Escherichia coli [5] was inactive. Besides, the outcome in the data set with Staphylococcus aureus [6], in the data set with Klebsiella pneumoniae [10] and with Escherichia coli [19] was Active. Besides, the MIC against Proteus mirabilis came out at 6.25 µg/mL (≈ 28.1 µM); against Providencia rettgeri, 7.5 µg/mL (≈ 33.8 µM); in the data set on Escherichia coli [8], 1.87 µg/mL (≈ 8.42 µM); in the data set on Enterococcus faecalis, 3.75 µg/mL (≈ 16.9 µM); against Klebsiella pneumoniae [11], 5 µg/mL (≈ 22.5 µM); with Staphylococcus aureus [12], 2.5 µg/mL (≈ 11.3 µM). For the same compound, the minimal inhibitory concentration (MIC) with Escherichia coli [15] was 1.87 µg/mL (≈ 8.42 µM); in the data set on Pseudomonas aeruginosa it was above 10 µg/mL; in the data set with Escherichia coli [16], 1.87 µg/mL (≈ 8.42 µM). The half-life is 1.95 h in data set [7]; 1.37 h in data set [2]; 1.78 h in data set [14]; 2.1 h in data set [17]; 1.51 h in [18]. For the same compound, the Ratio in data set [1] is given as above 10. The Time was found to be 6 h in the data set with Escherichia coli [9] and 3 h in the data set on Escherichia coli [13]. In data set [3], the Stability result is on record as “Unstable”.

On to `Cc1cc2cccc(Br)c2o1`, for which the “growth inhibition (GI)” value with Escherichia coli [4] is “inactive”.

As for `Cc1oc2c([N+](=O)[O-])cccc2c1C(N)=O`, the “growth inhibition (GI)” value in the data set with Escherichia coli [4] was “inactive”.

Regarding `Cc1oc2c(NC(=O)C(F)(F)F)cccc2c1[N+](=O)[O-]`, the “growth inhibition (GI)” value in the data set on Escherichia coli [20] and in the data set on Escherichia coli [21] was “inactive” each time. Further, in data set [2], the half-life is 2.88 h. In addition, the Stability entry in [3] is recorded as “Unstable”.

On to `Cc1cc2cccc(N)c2o1`, for which the “growth inhibition (GI)” value in the data set with Escherichia coli [4] is “inactive”.

As to `Cc1oc2c([N+](=O)[O-])cccc2c1C(=O)O`, the “growth inhibition (GI)” value in the data set with Escherichia coli [4] was “inactive”.

`NC(=O)N/N=C/c1ccc([N+](=O)[O-])o1` [NITROFURAZONE]: the MIC against Proteus mirabilis is 50 µg/mL (≈ 252 µM); with Providencia rettgeri it was above 100 µg/mL; in the data set on Escherichia coli [8] it was 18.7 µg/mL (≈ 94.4 µM); with Enterococcus faecalis, 50 µg/mL (≈ 252 µM); in the data set on Klebsiella pneumoniae [11] it was 10 µg/mL (≈ 50.5 µM); with Staphylococcus aureus [12] it was 5 µg/mL (≈ 25.2 µM). Also, the minimal inhibitory concentration (MIC) is 5 µg/mL (≈ 25.2 µM) against Escherichia coli [15], above 100 µg/mL against Pseudomonas aeruginosa and 5 µg/mL (≈ 25.2 µM) in the data set with Escherichia coli [16]. In the data set on Escherichia coli [19], the result was inactive.

As to `Cc1oc2c(Br)cccc2c1[N+](=O)[O-]`, in data set [1], the Ratio is on record as above 10. Also, the Stability entry in data set [3] is reported as “Unstable”.

For the compound `Cc1cc2cccc([N+](=O)[O-])c2o1`, in the data set on Escherichia coli [4], the “growth inhibition (GI)” value was “inactive”.

With `Cc1oc2ccc([N+](=O)[O-])cc2c1[N+](=O)[O-]`, in data set [1], the Ratio is recorded as above 10. For the same compound, the half-life in data set [2] was 0.89 h. Further, the Stability result in [3] is reported as “Unstable”.

Turning to `Cc1oc2c([N+](=O)[O-])cccc2c1Br`, in the data set on Escherichia coli [4], the “growth inhibition (GI)” value was “inactive”.
